Experimental data from ChEMBL document CHEMBL1151775, “Inhibition of aquaporin 4 by antiepileptic drugs” (Bioorg Med Chem, 2009).

Assays:
Assay type in all cases: cell-based
[1] = tested on: Oocyte; assay: Inhibition of human aquaporin 4 M23 isoform expressed in Xenopus laevis oocytes at 20 uM
In short: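 Oocytes injected with 30 nL hAQP4b cRNA (0.1 µg/µL) or water sham, cultured 48 h at 18 C in MBS. Exposure to 20 µM compound (0.1% DMSO) for 2 h, then hypotonic challenge by dilution with buffer-free solution of matching inhibitor/DMSO. Oocyte area imaged each 60 s for 4 min, converted to volume. Osmotic permeability-based percent inhibition versus blank and sham; single-tail ANOVA, P < 0.05.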

[2] = (§1) Inhibition of human aquaporin 4 M23 isoform expressed in Xenopus laevis oocytes; settings: oocyte
In short: (§2)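 hAQP4b cRNA (0.1 µg/µL, 30 nL) or water (sham) injected into oocytes, kept 48 h at 18 C in MBS. Oocytes preincubated 2 h with ligand at 0.1, 1, 5, 10, 20 or 100 µM, 0.1% DMSO final, then diluted with buffer-free hypotonic solution. Swelling imaged every 60 s up to 4 min; n = 5 oocytes. Percent inhibition relative to blank and sham Pf fit sigmoidally for apparent IC50.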

[3] = tested on: Oocyte; assay: as §1; in short: as §2

SMILES | inhibition [1] | IC50 [2] | Imax [3]
CC1(C)O[C@@H]2[C@@H](CO[C@@]3(COS(N)(=O)=O)OC(C)(C)O[C@@H]23)O1 [TOPIRAMATE] | 67% | 10 µM | 75%
NC(=O)N1c2ccccc2C2OC2c2ccccc21 (stereo not drawn) | 40% |  | 
CC(=O)Nc1nnc(S(N)(=O)=O)s1 [ACETAZOLAMIDE] | 78% | 0.86 µM | 86%
CCCC(CCC)C(=O)O | 40% |  | 
O=C1NC(=O)C(c2ccccc2)(c2ccccc2)N1 [PHENYTOIN] | 58% | 9.8 µM | 60%
Nc1nnc(-c2cccc(Cl)c2Cl)c(N)n1 [LAMOTRIGINE] | 54% | 8.1 µM | 64%
NS(=O)(=O)Cc1noc2ccccc12 [ZONISAMIDE] | 48% | 3.3 µM | 48%
NC(=O)N1c2ccccc2CC(=O)c2ccccc21 | 33% |  | 
